Runt-CBFb FRET: Runt domain-CBFb interaction inhibition. Q01196+Q13951. Cerulean-Runt/Venus-CBFb FRET ratio 530/480, 1 h. inhibition, % at 20 µM. 220,000 compounds, 0.46% hits;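 active means inhibition over about 50% at 20 µM in the single-dose screen, limit read from the data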;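 further: 0% = DMSO wells and 100% = excess unlabeled CBFb competitor control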
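Reagent – Venus-CBFb binding partner, 100 nM · Assay system – Cerulean-tagged RUNX1 Runt domain (FRET donor) fusion protein · Input – 100 nM per protein · Incubation – two 1 h room-temperature incubations shielded from light · Measured by – FRET fluorescence · Medium – Tris buffer pH 7.5 with salts and BSA · Benchmarks – unlabeled CBFb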
Wee1 stabilizer: human Wee1 degradation inhibition, primary screen; P30291; HeLa Luc-Wee1K328M stability, luciferase luminescence; 100% = proteasome inhibitor MG132 effect; reporter increase, % at 5 µM; 220,000 compounds, 1.2% hits; AID 1321;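 active means activation above the mean of all tested compounds plus 3 SD, set per screening run, cut at about 8.8% in these data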;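 further: cells exposed to compound for 20 h before luminescence read; 0% = DMSO alone and 100% = MG132 at 30 µM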
PHOSPHO1 block: inhibitors of human PHOSPHO1 phosphatase; recombinant PHOSPHO1, absorbance phosphatase assay; Q8TCT1; 290,000 compounds, 1.1% hits; inhibition, % at 13.3 µM; in the data active means inhibition above about 60%
Target sequence (Q8TCT1 whole entry, looked up): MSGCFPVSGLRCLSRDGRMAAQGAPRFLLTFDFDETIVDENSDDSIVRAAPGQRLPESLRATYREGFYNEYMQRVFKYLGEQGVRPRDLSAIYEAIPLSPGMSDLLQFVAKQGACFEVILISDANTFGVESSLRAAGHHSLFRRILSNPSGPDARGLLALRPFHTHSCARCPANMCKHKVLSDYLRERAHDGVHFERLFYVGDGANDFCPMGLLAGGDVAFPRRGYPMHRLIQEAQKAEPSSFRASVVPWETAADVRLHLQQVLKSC
Efa HMGR inh: inhibitors of class II HMG-CoA reductase from Enterococcus faecalis; 190,000 compounds, 0.41% hits; AID 1066; purified E. faecalis HMGR, NADPH absorbance 340 nm kinetic; inhibition, % at 10 µM;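 active means inhibition above a set limit, the median over all tested compounds plus 3 SD, cut at about 9.5% in these data; inconclusive means no clear call, values can overlap the other calls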;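 further: enzyme runs in reverse so mevalonate oxidation gives rising NADPH absorbance; 0% = complete reaction with DMSO and 100% = background rate lacking mevalonate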
Runt-SMMHC FRET: Runt domain-CBFb-SMMHC interaction inhibition; 220,000 compounds, 0.74% hits; AID 1434; inhibition, % at 20 µM; Cerulean-Runt/Venus-CBFb-SMMHC FRET ratio 530/480, 1 h;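 active means mean inhibition across duplicate retests at 20 µM reaching about 50%, limit read from the data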;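 further: 0% = DMSO wells and 100% = wells with excess untagged CBFb-SMMHC; inhibitors lower the FRET ratio by blocking Runt binding to CBFb-SMMHC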
RanGTP-Imp inh: disruptors of Ran-importin-beta complex formation – biochemical, FRET, CFP-Ran, YFP-importin-beta, homogeneous, primary screen; 300,000 compounds, 1.1% hits; inhibition, % (test concentration not listed); AID 2216; cell-free CFP-Ran/YFP-importin-beta FRET ratio;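 active means more than half of the replicate wells show a fall in the fluorescence ratio signal beyond about 16%, limit read from the data, passing the limit was not always enough; inconclusive means exactly half of the replicate wells pass the set limit; inactive means fewer than half of replicates pass the limit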;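 further: 0% = DMSO wells and 100% = Ran loaded with GDP instead of GTP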
Active calls of the source: *; ? = inconclusive; / = no result shown. In the library only some 3.4% were active in any assay of this set; here they are far more common.

SMILES	Runt-CBFb FRET	Wee1 stabilizer	PHOSPHO1 block	Efa HMGR inh	Runt-SMMHC FRET	RanGTP-Imp inh
COC(=O)C1=C(C(=O)OC)[C@@H]2Nc3ccccc3[C@@]23C[C@@H](C(=O)OC)N(C(=O)COCc2ccccc2)C3=N1	/	/	/	/	/	-2
O=S(=O)(Nc1nc2ccccc2nc1Nc1ccc(N2CCOCC2)cc1)c1cc(Cl)ccc1Cl	2	4	-12	-6	-7	37*
Cc1cc2ccccn2c1C(=O)c1ccc(Cl)cc1	-1	0	64*	-1	-14	0
CC(OC(=O)c1cc2sccc2n1C)C(=O)NCc1cccs1 (stereo unspecified)	-3	-1	-2	-4	-2	9
COCCCNC(=O)CN1C(=O)c2ccccc2C1=O	-1	-1	23	-4	1	-3
O=S(=O)(Cc1ccc(Cl)cc1)N1CCN(Cc2ccc3c(c2)OCO3)CC1	0	5	38	/	-1	6
[O-][n+]1ccccc1SC/C=C/c1ccccc1	1	10*	-40	-3	-1	?
O=C(c1ccc(Cl)cc1)c1oc2ccccc2c1CS(=O)c1ccccc1 (stereo unspecified)	16	-3	98*	-3	10	0
COc1ccccc1CNC(=O)C(=O)NCCC1CCCCN1S(=O)(=O)c1ccc(C)cc1 (stereo unspecified)	/	/	/	/	/	0
CCOc1ccc(C2CC(c3ccc(CC)cc3)n3nc(N)nc3N2)cc1 (stereo unspecified)	-3	-2	62*	-5	0	2
CN1/C(=C\C=C(/C#N)C(=O)Nc2ccc(Cl)cc2)C(C)(C)c2ccccc21	-1	0	-7	-2	63	28*
COc1ccc(CCNC(=O)CSc2nnc(CNC(=O)c3c(F)cccc3Cl)o2)cc1OC	/	/	22	/	/	5
CCC(C)(C)NC(=O)C1CCCN(S(=O)(=O)c2ccc3c(c2)CC(C)N3C(=O)C2CC2)C1 (stereo unspecified)	/	/	63*	/	/	1
CCOc1cc(-n2cnnn2)c(OCC)cc1NC(=O)c1cc2ccc(N(CC)CC)cc2oc1=O	/	1	/	/	/	/
Cc1[nH]c2ccccc2c1C(=O)CN1CCC(C)CC1	3	-2	70*	0	-2	0
C=C(C)Cn1c(=O)c2c(nc3n2CC(C)CN3Cc2ccccc2)n(C)c1=O (stereo unspecified)	/	/	24	/	/	-2
O=C(NCc1ccco1)c1c2c(nc3ccccc13)CCC2	5	-2	72*	-2	12	7
CN(C(=O)COC(=O)CNC(=O)c1ccc2ccccc2c1)c1c(N)n(Cc2ccccc2)c(=O)[nH]c1=O	/	/	9	/	/	-3
O=C(CCc1ccc(S(=O)(=O)N2CCOCC2)cc1)Nc1nccs1	104*	1	3	-4	147	1
O=C(O)c1ccc(S(=O)(=O)c2ccc3c(c2)C(=O)N(CC2CCCO2)C3=O)cc1 (stereo unspecified)	-1	-2	-5	-3	-2	-3
CCOc1ccc(-c2[nH]ncc2Oc2ccccc2OC)c(O)c1	2	0	-7	2	1	-7
Cc1ccc(NC(=O)CN2C(=O)c3ccccc3C2=O)nc1	-1	-1	54	-6	-2	4
Cc1ccc(-n2c(-c3cccnc3)n[nH]c2=S)c(C)c1	1	-3	60*	-5	4	0
Nn1c(Cc2cccc3ccccc23)nnc1SCC(=O)NC1CCS(=O)(=O)C1 (stereo unspecified)	1	-2	90*	-1	1	6
CN(C)C(=O)CSc1ncccc1-c1nc2ccccc2[nH]1	/	/	24	/	/	-6
SMILES	Runt-CBFb FRET	Wee1 stabilizer	PHOSPHO1 block	Efa HMGR inh	Runt-SMMHC FRET	RanGTP-Imp inh
Cc1cc(C)nc(SCC(=O)Nc2ccc(Br)cn2)n1	0	-2	-5	-5	-3	8
CCC1(c2ccc(F)cc2)NC(=O)N(CC(=O)Nc2ccccc2C)C1=O (stereo unspecified)	/	/	10	/	/	1
O=C(COc1ccc(S(=O)(=O)N2CCOCC2)cc1)N1CCc2ccccc2C1	2	0	22	/	0	6
CCn1nc(NC(=O)c2ccccn2)c2cc3cc(C)ccc3nc21	48	1	-18	-3	82*	89*
CN(C)c1nc(N(C)C)nc(N2CC(=O)N(c3ccccc3)C2=N)n1	-2	-1	38	-4	-3	1
CC(C)c1ccc(OC(=O)c2ccc3c(=O)n4c(nc3c2)CCC4)cc1	/	/	/	/	/	3
c1ccc(Nc2cc(Nc3ccccc3)[nH]n2)cc1	2	0	69*	-4	-17	-2
COC(=O)c1cc(=O)n(-c2ccc(F)cc2)c(=Nc2ccc(F)cc2)s1	-2	-2	6	11*	2	-1
CN(C(=O)c1ccc2c(c1)OCO2)C1CCS(=O)(=O)C1 (stereo unspecified)	/	/	/	/	/	-4
CCOC(=O)CSC1=NC(=O)/C(=C\c2ccc(Cl)cc2)S1	-7	2	26	1	-25	2
Cc1ccc2c(c1)c1c3n2CCN(C(=O)CN2CCN(C)CC2)C3CCC1 (stereo unspecified)	-6	0	23	2	-48	?
CCN(CCO)c1ncnc2c1sc1nc(CC(C)C)c3c(c12)CC(C)(C)OC3	-12	2	8	9.7*	-8	?
CC(C)c1ccccc1N=C1SCCCN1C(=O)c1cccc(N2C(=O)CCC2=O)c1	/	/	/	/	/	5
COc1ccc(/C=N/Nc2ccc([N+](=O)[O-])cc2)cc1O	/	/	24	/	/	-42
CC(C)Nc1nnc(SC(C)C(=O)NCc2ccc3c(c2)OCO3)s1 (stereo unspecified)	-2	4	22	-1	2	2
c1cc2c3c(cccc3c1)C(N1CCCCCC1)=N2	-17	-2	33	-3	60	23*
CC1=C(C#N)C(=O)OC(C)(C)C1	32	-3	-1	-9	78*	72*
CCCCCc1nc2c(=O)n(C)c3ccccc3c2o1	-7	0	-11	-1	-8	-5
Cn1c2ccccc2c(=O)c2cc(C#Cc3ccsc3)ccc21	/	/	4	/	/	73*
O=c1oc2ccc3ccccc3c2c2c1SC(C(F)(F)F)C2 (stereo unspecified)	22	0	-4	-1	54*	10
COCCNC(=S)Nc1ccccc1[N+](=O)[O-]	10	-2	32	0	-3	-1
C#CCOc1c(Cl)cc(C2C3=C(CCCC3=O)N(CC(=O)O)C3=C2C(=O)CCC3)cc1OC	/	/	24	/	/	127*
O=c1oc2c(CN3CCOCC3)c(O)c(Cl)cc2c2c1CCC2	104*	-3	13	-4	176*	/
